Series [1] relates to Y79. As to the kind of experiment: Cellular uptake in human Y79 cells relative to unglycosylated TPP(p-DegOH)3. The format is ADME, cell-based.
The test system of series [2] is B16. The experiment in a line: Cellular uptake in mouse B16 cells relative to unglycosylated TPP(p-DegOH)3. Format: ADME, cell-based.
The subject of series [3] is HT-29. The experiment in a line: Cellular uptake in human HT29 cells relative to unglycosylated TPP(p-DegOH)3. The format is ADME, cell-based.
Series [4] is described as follows: Partition coefficient of the compound, log P. The format is physicochemical. The following applies: octanol/water.
The test system of series [5] is Y79. As to the kind of experiment: Toxicity against human Y79 cells at 2 uM after 4 hrs in dark. Format: cell-based. The following applies: y79, 4 h. The essentials:
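Y79 cells were plated at 2 × 10^5 cells/mL in COON's medium with 2% FCS. They were exposed to 2 µM dye (DMSO stock diluted in medium) for 4 h in the dark, then centrifuged, washed and resuspended in fresh complete medium with no irradiation. Survival fraction was measured by MTT at 570/640 nm.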

Series [6] has as its system Y79. As to the kind of experiment: Survival of human Y79 cells at 2 uM irradiated with 514 nM light at the fluence of 1 J/cm2 after 4 hrs. The format is functional. The settings on record: Y79, light or radiation study, read-out: LD50 (the source's name). The essentials: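 Y79 retinoblastoma cells (ATCC, suspension in COON's medium with 20% FCS) plated at 2 × 10^5 cells/mL in COON's with 2% FCS. Dye added from a 5 mg/mL DMSO stock, incubated 4 h in the dark, then cells centrifuged, washed and resuspended in fresh complete medium. Ar+ laser irradiation at 514 nm, 1 J/cm2. MTT viability read 24 h later at 570/640 nm.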

The test system of series [7] is B16. As to the kind of experiment: Survival of mouse B16 cells at 2 uM irradiated with 514 nM light at the fluence of 5 J/cm2 after 4 hrs. Format: functional. The following applies: B16, light or radiation study, read-out: LD50 (the source's name). The essentials: (§1)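 Adherent cells (human HT29 colorectal adenocarcinoma; murine B16 melanoma) seeded at 10^5 cells/mL. Dye added from a DMSO stock and incubated 4 h in DMEM with 2% FCS in the dark. Irradiation at 514 nm, 5 J/cm2, in the same dye-containing medium. Survival measured by MTT colorimetric assay.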

For series [8], the system named is HT-29. The experiment in a line: Survival of human HT29 cells at 2 uM irradiated with 514 nM light at the fluence of 5 J/cm2 after 4 hrs. Format: functional. The settings on record: HT-29, light or radiation study, read-out: LD50 (the source's name). The essentials: as §1

Regarding `OCCOCCOc1ccc(-c2c3nc(c(-c4ccccc4)c4ccc([nH]4)c(-c4ccc(OCCOCCO)cc4)c4ccc([nH]4)c(-c4ccc(OCCOCCO)cc4)c4nc2C=C4)C=C3)cc1`, the Ratio in the series with Y79 [1], in the series on B16 [2] and in the series with HT-29 [3] was 1 throughout. The logP in series [4] was > 2. Moreover, the Activity result with Y79 [5] is on record as “Not Active”. In addition, in the series with Y79 [6], the CC50 was > 2 µM.

With `OC[C@H]1O[C@@H](SCCOCCOc2ccc(-c3c4nc(c(-c5ccccc5)c5ccc([nH]5)c(-c5ccc(OCCOCCS[C@@H]6O[C@H](CO)[C@H](O)[C@@H](O)[C@H]6O)cc5)c5ccc([nH]5)c(-c5ccc(OCCOCCS[C@@H]6O[C@H](CO)[C@H](O)[C@@H](O)[C@H]6O)cc5)c5nc3C=C5)C=C4)cc2)[C@H](O)[C@H](O)[C@H]1O`, the Ratio in the series with Y79 [1] is given as 3.5; with B16 [2] it was 2.7; in the series on HT-29 [3], 3. The logP in series [4] is -0.07. In the series with Y79 [5], the Activity entry is reported as “Not Active”. The CC50 in the series on Y79 [6] was 0.6 µM; with B16 [7] it was 2 µM; in the series with HT-29 [8], 0.82 µM.

For `OC[C@H]1O[C@@H](OCCOCCOc2ccc(-c3c4nc(c(-c5ccccc5)c5ccc([nH]5)c(-c5ccc(OCCOCCO[C@@H]6O[C@H](CO)[C@H](O)[C@@H](O)[C@H]6O)cc5)c5ccc([nH]5)c(-c5ccc(OCCOCCO[C@@H]6O[C@H](CO)[C@H](O)[C@@H](O)[C@H]6O)cc5)c5nc3C=C5)C=C4)cc2)[C@H](O)[C@H](O)[C@H]1O`, the Ratio amounted to 3.7 with Y79 [1], 4 in the series with B16 [2] and 4.4 with HT-29 [3]. The molecule further came in with a logP in series [4] of 0.23. For the same molecule, in the series with Y79 [5], the Activity entry is listed as “Not Active”. The results for the CC50 with Y79 [6], with B16 [7] and in the series with HT-29 [8] were 0.6 µM, 0.68 µM and 0.25 µM, respectively.

With `OC[C@H]1O[C@H](OCCOc2ccc(-c3c4nc(c(-c5ccccc5)c5ccc([nH]5)c(-c5ccc(OCCO[C@H]6O[C@H](CO)[C@@H](O)[C@@H](O)[C@@H]6O)cc5)c5ccc([nH]5)c(-c5ccc(OCCO[C@H]6O[C@H](CO)[C@@H](O)[C@H](O)[C@@H]6O)cc5)c5nc3C=C5)C=C4)cc2)[C@@H](O)[C@@H](O)[C@@H]1O`, the values for the Ratio with Y79 [1], with B16 [2] and in the series on HT-29 [3] were 1.6, 1.8 and 1.7, respectively. In series [4], this molecule registered a logP of 0.78. In addition, in the series on Y79 [5], the Activity result is recorded as “Not Active”. Also, the CC50 in the series on Y79 [6] worked out at 0.6 µM; in the series with B16 [7], 0.85 µM; in the series on HT-29 [8] it was 0.44 µM.

Turning to `OC[C@H]1O[C@H](OCCOCCOc2ccc(-c3c4nc(c(-c5ccccc5)c5ccc([nH]5)c(-c5ccc(OCCOCCO[C@H]6O[C@H](CO)[C@@H](O)[C@H](O)[C@@H]6O)cc5)c5ccc([nH]5)c(-c5ccc(OCCOCCO[C@H]6O[C@H](CO)[C@@H](O)[C@H](O)[C@@H]6O)cc5)c5nc3C=C5)C=C4)cc2)[C@@H](O)[C@@H](O)[C@@H]1O`, the figures for the Ratio with Y79 [1], in the series on B16 [2] and in the series on HT-29 [3] were 4.9, 6.5 and 5, respectively. The molecule also displayed a log partition coefficient (logP) in series [4] of 0.02. Further, the Activity result with Y79 [5] is “Not Active”. For the same molecule, the figures for the CC50 in the series on Y79 [6], with B16 [7] and with HT-29 [8] were 0.35 µM, 0.43 µM and 0.35 µM, respectively.

`OC[C@H]1O[C@H](OCCOCCOc2ccc(-c3c4nc(c(-c5ccccc5)c5ccc([nH]5)c(-c5ccc(OCCOCCO[C@H]6O[C@H](CO)[C@H](O)[C@@H](O)[C@H]6O)cc5)c5ccc([nH]5)c(-c5ccc(OCCOCCO[C@H]6O[C@H](CO)[C@H](O)[C@@H](O)[C@H]6O)cc5)c5nc3C=C5)C=C4)cc2)[C@H](O)[C@H](O)[C@H]1O`: the Ratio is listed as 2 in the series with Y79 [1] and 1.8 in the series on HT-29 [3]. The same molecule registered a logP in series [4] of 0.5. Besides, the Activity entry in the series with Y79 [5] is “Not Active”. In addition, the CC50 in the series on Y79 [6] was found to be 0.05 µM; in the series on B16 [7] it was 0.1 µM; in the series on HT-29 [8], 0.82 µM.

Take `OC[C@H]1O[C@H](SCCOCCOc2ccc(-c3c4nc(c(-c5ccccc5)c5ccc([nH]5)c(-c5ccc(OCCOCCS[C@H]6O[C@H](CO)[C@@H](O)[C@H](O)[C@@H]6O)cc5)c5ccc([nH]5)c(-c5ccc(OCCOCCS[C@H]6O[C@H](CO)[C@@H](O)[C@H](O)[C@@H]6O)cc5)c5nc3C=C5)C=C4)cc2)[C@@H](O)[C@@H](O)[C@@H]1O`: the Ratio in the series with Y79 [1] stood at 1.4; in the series on B16 [2], 1.3; with HT-29 [3], 1.2. This molecule showed a logP in series [4] of 0.46. Further, the Activity entry in the series with Y79 [5] is reported as “Not Active”. The results for the CC50 with Y79 [6], in the series with B16 [7] and in the series with HT-29 [8] were 0.65 µM, 2 µM and > 2 µM, respectively.

In general, logP refers to the decadic logarithm of the partition coefficient of the neutral form, usually between octanol and water. The low end stands for a more hydrophilic compound, the high end for a more lipophilic compound.

Values taken from ChEMBL document CHEMBL1146069, “Photodynamic efficiency of diethylene glycol-linked glycoconjugated porphyrins in human retinoblastoma cells” (J Med Chem, 2006).
